Measurements collected from several papers.
Compare with care: the assays were run in different laboratories.
Target: Ephrin type-B receptor 6 (EPHB6, Homo sapiens, UniProt O15197)
Sequence (O15197 32-1021, as in one of the studies): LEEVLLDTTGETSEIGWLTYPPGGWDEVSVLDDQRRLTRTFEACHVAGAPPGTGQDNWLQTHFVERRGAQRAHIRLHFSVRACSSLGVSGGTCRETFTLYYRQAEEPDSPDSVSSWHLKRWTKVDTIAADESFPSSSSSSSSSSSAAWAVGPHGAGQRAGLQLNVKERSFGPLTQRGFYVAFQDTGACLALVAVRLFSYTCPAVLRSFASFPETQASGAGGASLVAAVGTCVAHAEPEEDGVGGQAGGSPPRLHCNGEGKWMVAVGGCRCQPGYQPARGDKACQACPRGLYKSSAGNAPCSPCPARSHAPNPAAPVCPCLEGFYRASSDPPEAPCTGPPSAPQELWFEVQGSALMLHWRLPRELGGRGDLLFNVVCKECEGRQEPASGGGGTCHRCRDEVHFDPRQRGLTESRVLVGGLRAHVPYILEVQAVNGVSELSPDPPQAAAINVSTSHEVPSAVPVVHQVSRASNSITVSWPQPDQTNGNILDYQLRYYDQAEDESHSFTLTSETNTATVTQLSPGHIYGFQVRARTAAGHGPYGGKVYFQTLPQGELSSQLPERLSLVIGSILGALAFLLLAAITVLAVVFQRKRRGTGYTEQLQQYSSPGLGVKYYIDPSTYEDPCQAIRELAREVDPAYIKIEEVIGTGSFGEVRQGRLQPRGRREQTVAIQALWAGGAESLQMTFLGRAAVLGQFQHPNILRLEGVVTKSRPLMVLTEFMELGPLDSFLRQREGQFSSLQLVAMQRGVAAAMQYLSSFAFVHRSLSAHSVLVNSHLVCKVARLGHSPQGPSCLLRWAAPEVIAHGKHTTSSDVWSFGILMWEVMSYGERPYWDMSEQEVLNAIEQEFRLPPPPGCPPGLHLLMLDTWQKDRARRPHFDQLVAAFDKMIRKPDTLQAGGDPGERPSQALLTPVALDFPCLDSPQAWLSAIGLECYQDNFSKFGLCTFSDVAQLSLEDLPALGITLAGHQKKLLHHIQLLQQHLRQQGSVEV

O=C(O)[C@@H]1[C@@H](Cn2nnc3ccccc3c2=O)CC[C@H]1C(=O)c1ccc(OCCC2CCOCC2)cc1  remaining binding (cell-free assay, competition with immobilised ligand; 1 µM): 100%
O=C(c1ccc(Nc2ncc(Cl)c(-c3cc4ccccc4s3)n2)cc1)N1CCC(N2CCCC2)CC1  remaining binding (binding, competition with immobilised ligand; 1 µM): 3.9%
COc1cnc(Nc2cccc(S(N)(=O)=O)c2)nc1N1CCN(c2ccccc2)C(=O)C1  remaining binding (binding, competition with immobilised ligand; 1 µM): 90%
CCN1CCN(Cc2ccc(C(=O)Nc3ccc(C)c(Oc4ccc5c(c4)CC(=O)N5)c3)cc2C(F)(F)F)CC1  remaining binding (binding, competition with immobilised ligand; 1 µM): 91%
C[C@@H]1CCN(c2nccc(-c3cnn4ncccc34)n2)C1  remaining binding (binding; 1 µM): 93%
Cc1nc(N2CC[C@@H](O)C2)ncc1-c1cc(C(F)(F)F)cc2[nH]ncc12  remaining binding (binding, competition with immobilised ligand; 1 µM): 36%
COc1cnc(Nc2cccc(S(N)(=O)=O)c2)nc1N1CCN(c2ccccc2)CC1  remaining binding (binding, competition with immobilised ligand; 1 µM): 95%
CN(C)c1nccc(-c2cnc3ncccn23)n1  remaining binding (binding; 1 µM): 45%
C[C@H](NC(=O)c1cnc2n1[C@](C)(Cc1ccc(C#N)cc1)C(=O)N2c1cc(Cl)c(F)c(Cl)c1)C(=O)NC1(c2ccccn2)CC1  remaining binding (cell-free assay, competition with immobilised ligand; 1 µM): 100%
O=C(NCCCN1CCOCC1)c1ccc(Nc2ncc(Cl)c(-c3ccc(Cl)s3)n2)cc1  remaining binding (binding, competition with immobilised ligand; 1 µM): 13%
CN(c1nccc(-c2cnn3ncccc23)n1)C1CC1  remaining binding (binding; 1 µM): 100%
O=C(NC[C@@H]1[C@H]2CN(C(=O)OCc3cc(C(F)(F)F)cc(C(F)(F)F)c3)C[C@@H]12)c1ccc2[nH]nnc2c1  remaining binding (cell-free assay, competition with immobilised ligand; 1 µM): 100%
N[C@H]1CCN(c2nccc(-c3cnn4ncccc34)n2)C1  remaining binding (binding; 1 µM): 56%
O=C(Nc1c[nH]nc1C(=O)NC1CCNCC1)c1cc(F)cc(F)c1  remaining binding (binding, competition with immobilised ligand; 1 µM): 100%
CC(=O)N1CCC(c2ccc(C(=O)NC3=NCCN3)cc2C(F)(F)F)CC1  remaining binding (cell-free assay, competition with immobilised ligand; 1 µM): 100%
C[C@@H](c1ccc(-n2cnc3c(N)ncnc32)cc1)N1CCc2nn(C)c(Cc3ccccc3)c2C1=O  remaining binding (binding, competition with immobilised ligand; 0.1 µM): 51%
O=C(Nc1cccnn1)N1CC(C/C=C/c2cncc(Oc3ccc(C(F)(F)F)cn3)n2)C1  remaining binding (cell-free assay, competition with immobilised ligand; 1 µM): 87%
FC(F)(F)Oc1cccc(-c2cnc3ccc(-c4ccncc4)nn23)c1  remaining binding (cell-free assay, competition with immobilised ligand; 5 µM): 9.3%
CC1CCCN1c1nccc(-c2cnn3ncccc23)n1 (stereo not shown)  remaining binding (binding; 1 µM): 82%
C[C@@H]1CN(c2cc(-c3n[nH]c4ccc(OC5(C)CC5)cc34)ncn2)C[C@H](C)O1  remaining binding (cell-free assay, competition with immobilised ligand; 0.1 µM): 91%
CN(C)c1ncc(F)c(-c2cnn3ncccc23)n1  remaining binding (binding; 1 µM): 77%
Cc1cnc(Nc2ccc(C(=O)N3CCC(N4CCCC4)CC3)cc2)nc1-c1cc2ccccc2s1  remaining binding (binding, competition with immobilised ligand; 1 µM): 3.3%
